Results as given in ChEMBL document CHEMBL4359893, “Synthesis, structure-activity relationship and trypanocidal activity of pyrazole-imidazoline and new pyrazole-tetrahydropyrimidine hybrids as promising chemotherapeutic agents for Chagas disease” (Eur J Med Chem, 2019).

Assays:
Trypanosoma cruzi [1] = test: Trypanocidal activity against intracellular amastigote stage of luciferase expressing Trypanosoma cruzi Dm28c infected in Vero cells assessed as reduction in parasite viability after 72 hrs in presence of luciferin by luciferase luminescence analysis
Trypanosoma cruzi [2] = test: Trypanocidal activity against luciferase expressing Trypanosoma cruzi Dm28c trypomastigotes isolated from infected Vero cells assessed as reduction in parasite viability after 24 hrs by luciferase-luminescence assay; format: functional, organism-based
How it was run: (§1)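 Trypomastigotes at 1 × 10⁶ parasites/well treated 24 h at 37 °C with 0.41–100 µM compound. Y strain viability read by ATP luminescence (CellTiter-Glo); Dm28c-Luc viability read by luciferase activity. IC50/IC90 by linear regression. Benznidazole positive and DMSO ≤1% negative controls.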

Trypanosoma cruzi [3] = test: Trypanocidal activity against Trypanosoma cruzi Y strain bloodstream trypomastigotes isolated from infected Swiss webster mouse cardiac cells assessed as reduction in parasite viability after 24 hrs by Celltiter-Glo assay; format: functional, organism-based
How it was run: as §1

[4] = Cytotoxicity against African green monkey Vero cells assessed as reduction in cell viability by measuring ATP level after 72 hrs by Celltiter-Glo assay; format: cell-based; settings: chlorocebus sabaeus
How it was run: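 Vero cells seeded at 1.5 × 10⁴ cells/well, exposed 24 h later to 1.95–500 µM compound for 72 h at 37 °C. Viability read as ATP luminescence (CellTiter-Glo). DMSO ≤1% as control. CC50 from linear regression; at least three independent assays in duplicate.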

[5] = Selectivity index, ratio of CC50 for African green monkey Vero cells to IC50 for intracellular amastigote stage of luciferase expressing Trypanosoma cruzi Dm28c infected in Vero cells; format: toxicity, cell-based; settings: read-out: Ratio CC50/IC50
[6] = Selectivity index, ratio of CC50 for African green monkey Vero cells to IC50 for Trypanosoma cruzi Y strain bloodstream trypomastigotes isolated from infected Swiss webster mouse cardiac cells; format: toxicity; settings: read-out: Ratio CC50/IC50
[7] = Selectivity index, ratio of CC50 for African green monkey Vero cells to IC50 for luciferase expressing Trypanosoma cruzi Dm28c trypomastigotes isolated from infected Vero cells; format: toxicity; settings: read-out: Ratio CC50/IC50
Cruzipain [8] = molecular target: T1, Cruzipain (Trypanosoma cruzi, UniProt P25779); test: Irreversible inhibition of Trypanosoma cruzi cruzipain
T1 sequence (P25779 whole entry): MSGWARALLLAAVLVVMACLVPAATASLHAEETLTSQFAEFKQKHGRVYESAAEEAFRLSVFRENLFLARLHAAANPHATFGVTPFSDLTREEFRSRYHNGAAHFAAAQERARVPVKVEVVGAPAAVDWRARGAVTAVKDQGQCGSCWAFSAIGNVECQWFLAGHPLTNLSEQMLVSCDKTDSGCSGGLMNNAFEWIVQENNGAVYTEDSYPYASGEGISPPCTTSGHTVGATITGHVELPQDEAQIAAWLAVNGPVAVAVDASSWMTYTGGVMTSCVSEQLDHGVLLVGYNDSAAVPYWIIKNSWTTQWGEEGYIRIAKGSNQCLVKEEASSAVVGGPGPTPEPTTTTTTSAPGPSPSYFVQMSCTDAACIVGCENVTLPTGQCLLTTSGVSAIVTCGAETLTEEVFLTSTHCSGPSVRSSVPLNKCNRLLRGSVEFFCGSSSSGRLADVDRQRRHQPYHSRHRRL

[9] = molecular target: Cruzipain (Trypanosoma cruzi) (UniProt P25779); test: Potency index, ratio of compound IC50 to E-64 IC50 for inhibition of Trypanosoma cruzi cruzipain
Chain of Cruzipain (Trypanosoma cruzi) (P25779 123-467 limits assumed): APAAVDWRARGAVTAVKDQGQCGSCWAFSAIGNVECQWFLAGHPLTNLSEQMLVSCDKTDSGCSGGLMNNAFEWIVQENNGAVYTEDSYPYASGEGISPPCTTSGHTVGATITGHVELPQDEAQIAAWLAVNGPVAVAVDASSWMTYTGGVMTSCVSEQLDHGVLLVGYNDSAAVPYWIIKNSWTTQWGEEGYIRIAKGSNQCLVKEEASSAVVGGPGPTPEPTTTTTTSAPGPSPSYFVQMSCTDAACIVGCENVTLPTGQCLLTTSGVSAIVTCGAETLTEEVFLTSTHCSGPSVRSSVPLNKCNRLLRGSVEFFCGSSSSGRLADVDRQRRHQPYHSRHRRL

Trypanosoma cruzi [10] = test: Potency index, ratio of compound IC90 to benznidazole IC90 for Trypanocidal activity against intracellular amastigote stage of luciferase expressing Trypanosoma cruzi Dm28c infected in Vero cells; format: functional
Cruzipain [11] = molecular target: T1, Cruzipain; test: Inhibition of Trypanosoma cruzi cruzipain assessed as reduction in enzymatic activity using Z-FR-AMC fluorogenic peptide substrate incubated for 45 mins by spectrophotometry analysis
How it was run: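 Soluble trypomastigote protein extract (lysis in Tris pH 8.0/NaCl/glycerol/Triton X-100, 25,000 g supernatant) used as enzyme source. Incubated with 30 µM Z-FR-AMC in 10 mM sodium acetate pH 5.0 with 1 mM DTT, co-incubated with inhibitor concentrations, 45 min at 37 °C. AMC release read by fluorescence. Substrate self-degradation and DMSO ≤1% controls.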

[12] = Selectivity index, ratio of CC50 for mouse cardiomyocyte infected with intracellular amastigote stage of Trypanosoma cruzi Y strain to IC50 for amastigote stage of Trypanosoma cruzi Y strain; format: toxicity, cell-based; settings: read-out: Ratio CC50/IC50
[13] = Cytotoxicity against mouse cardiomyocytes infected with intracellular amastigote stage of Trypanosoma cruzi Y strain assessed as reduction in cardiomyocyte viability after 72 hrs by Celltiter-Glo assay; format: cell-based, Cardiac Muscle Cell
How it was run: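 Primary heart muscle cells from 18-day mouse fetuses, dissociated with trypsin/collagenase II, grown in DMEM with 7% FBS, 2% chicken embryo extract, 1 mM L-glutamine, antibiotics, 37 °C, 5% CO₂. Plated at 5 × 10⁴ cells/well and treated 72 h. Viability read by ATP luminescence. CC50 from linear regression; DMSO ≤1% control; at least three independent assays in duplicate.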

Trypanosoma cruzi [14] = test: Trypanocidal activity against intracellular amastigote stage of Trypanosoma cruzi Y strain infected in Swiss webster cardiac cells assessed as reduction in parasite viability

IC50 (Cruzipain [8])	Ratio IC50 [9]	IC50 (Cruzipain [11])	SMILES	IC50 (Trypanosoma cruzi [1])	IC90 (Trypanosoma cruzi [1])	IC50 (Trypanosoma cruzi [2])	IC90 (Trypanosoma cruzi [2])	IC50 (Trypanosoma cruzi [3])	IC90 (Trypanosoma cruzi [3])	CC50 at 72 h [4]	selectivity ratio [5]	selectivity ratio [6]	selectivity ratio [7]	Ratio (Trypanosoma cruzi [10])	selectivity ratio [12]	CC50 at 72 h [13]	IC50 (Trypanosoma cruzi [14])
			COc1ccc(-n2ncc(C3=NCCCN3)c2N)cc1	> 100 µM	> 100 µM	> 100 µM	> 100 µM	> 100 µM	> 100 µM	> 500 µM							
			Nc1c(C2=NCCN2)cnn1-c1cccc(Br)c1	67.4 µM	> 100 µM	> 100 µM	> 100 µM	27.7 µM	> 100 µM	352 µM	5.2	12.7					
			Nc1c(C2=NCCCN2)cnn1-c1ccc(Cl)c(Cl)c1	> 100 µM	> 100 µM	> 100 µM	> 100 µM	> 100 µM	> 100 µM	> 500 µM							
			Nc1c(C2=NCCN2)cnn1-c1ccc(Cl)cc1	> 100 µM	> 100 µM	78.9 µM	> 100 µM	84.2 µM	> 100 µM	> 500 µM		> 5.9	> 6.3				
			Nc1c(C2=NCCCN2)cnn1-c1cccc(Cl)c1	> 100 µM	> 100 µM	> 100 µM	> 100 µM	> 100 µM	> 100 µM	> 500 µM							
			COc1ccc(-n2ncc(C3=NCCN3)c2N)cc1	63.4 µM	> 100 µM	> 100 µM	> 100 µM	> 100 µM	> 100 µM	> 500 µM	> 7.9						
			Nc1c(C2=NCCCN2)cnn1-c1ccc(Cl)cc1	> 100 µM	> 100 µM	> 100 µM	> 100 µM	> 100 µM	> 100 µM	> 500 µM							
3 µM			CC(C)C[C@H](NC(=O)[C@@H]1O[C@H]1C(=O)O)C(=O)NCCCCN=C(N)N														
			Nc1c(C2=NCCCN2)cnn1-c1ccc(Br)cc1	> 100 µM	> 100 µM	> 100 µM	> 100 µM	> 100 µM	> 100 µM	> 500 µM							
			Nc1c(C2=NCCN2)cnn1-c1ccc(F)cc1	> 100 µM	> 100 µM	> 100 µM	> 100 µM	> 100 µM	> 100 µM	> 500 µM							
			Nc1c(C2=NCCCN2)cnn1-c1cccc(Br)c1	> 100 µM	> 100 µM	> 100 µM	> 100 µM	> 100 µM	> 100 µM	> 500 µM							
	60	180 µM	Nc1c(C2=NCCN2)cnn1-c1ccc(Cl)c(Cl)c1	13.6 µM	30.5 µM	10.5 µM	29 µM	28.3 µM	> 100 µM	244 µM	17.9	8.6	23.3	4.4	32.4	412 µM	12.7 µM
			Nc1c(C2=NCCN2)cnn1-c1cccc(Cl)c1	20.6 µM	55 µM	53.3 µM	81.1 µM	31.3 µM	> 100 µM	> 500 µM	> 24.3	> 15.9	9.4				
			Nc1c(C2=NCCN2)cnn1-c1ccccc1	84.2 µM	> 100 µM	> 100 µM	> 100 µM	> 100 µM	> 100 µM	> 500 µM	> 5.9						
			Nc1c(C2=NCCCN2)cnn1-c1ccccc1	> 100 µM	> 100 µM	> 100 µM	> 100 µM	> 100 µM	> 100 µM	> 500 µM							
			Nc1c(C2=NCCCN2)cnn1-c1ccc(F)cc1	> 100 µM	> 100 µM	> 100 µM	> 100 µM	> 100 µM	> 100 µM	> 500 µM							
			O=C(Cn1ccnc1[N+](=O)[O-])NCc1ccccc1 [BENZNIDAZOLE]	1.9 µM	6.9 µM	19.1 µM	94.1 µM	23.3 µM	> 100 µM	> 500 µM	> 263	> 21.4	> 26.3		> 555	> 500 µM	0.9 µM
			Nc1c(C2=NCCN2)cnn1-c1ccc(Br)cc1	84.2 µM	> 100 µM	> 100 µM	> 100 µM	52.3 µM	> 100 µM	> 500 µM	> 5.9	> 9.5					
	8	24 µM	Nc1c(C2=NCCN2)cnn1-c1cc(Cl)cc(Cl)c1	16.5 µM	29.9 µM	9.5 µM	28.9 µM	30.9 µM	> 100 µM	257 µM	15.6	8.3	27.1	4.4	30.3	379 µM	12.5 µM
			Nc1c(C2=NCCCN2)cnn1-c1cc(Cl)cc(Cl)c1	> 100 µM	> 100 µM	> 100 µM	> 100 µM	> 100 µM	> 100 µM	> 500 µM							
